Test results from article PMC7246176 (Nature chemical biology, 2020).
pIC50: −log10 of the molar value. Where two headings read alike, the source gives them in different places.

What was measured:
PATU-8902 cells [1] = assay: Cell viability, ultra-low adherent 3D-spheroid culture, PATU-8902; assay type: cell-based, human; conditions: read-out: PATU-8902 cells 3D spheroid culture IC50
In short: (§1)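 PATU-8988T and PATU-8902 cells were plated at 100 cells/well in 50 μL media, either adherent (2D) or in ultra-low attachment spheroid plates (3D), overnight. Test compound was pin-transferred and cells were incubated 120 h. Viability was read by CellTiter-Glo luminescence after 15 min at room temperature. Data were normalized to DMSO-treated wells per cell line and fitted.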

PATU-8988T cells [2] = assay: Cell viability, ultra-low adherent 3D-spheroid culture, PATU-8988T; assay type: cell-based, human; conditions: 120 h, read-out: PATU-8988T cells 3D spheroid culture IC50
In short: (§2)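 PATU-8902 or PATU-8988T cells were plated at 100 cells/well and left overnight to adhere (2D plates) or to form spheroids (ultra-low-attachment 3D spheroid plates). Compound was pin-transferred, then 120 h incubation. Viability by CellTiter-Glo luminescence after 15 min at room temperature, normalized to DMSO-treated wells for each cell line.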

PATU-8988T cells [3] = assay: Cell viability, 2D-adherent monolayer culture, PATU-8988T; assay type: cell-based, human; conditions: 120 h, read-out: PATU-8988T cells 2D monolayer culture IC50
In short: as §1

PANFR0172_T4 = assay: Patient-derived pancreatic organoid viability, PANFR0172_T4; assay type: cell-based, human; conditions: read-out: PANFR0172_T4 3D organoid culture IC50
In short: (§3)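 Patient-derived PDAC organoids were dissociated to single cells and plated at 1000 viable cells/well in complete organoid medium with 10% Matrigel, in ultra-low-attachment 384-well plates. After 24 h, compound was added by digital dispenser, then 7 days incubation. Read-out was CellTiter-Glo 3D luminescence after 1 h shaking at room temperature, normalized to DMSO wells for each culture.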

PATU-8902 cells [4] = assay: Cell viability, 2D-adherent monolayer culture, PATU-8902; assay type: cell-based, human; conditions: read-out: PATU-8902 cells 2D monolayer culture IC50
In short: as §2

PANFR0029_T2 = assay: Patient-derived pancreatic organoid viability, PANFR0029_T2; assay type: cell-based, human; conditions: read-out: PANFR0029_T2 3D organoid culture IC50
In short: as §3

DCLK1 protein levels = DCLK1 protein levels by immunoblot in PDAC cells; assay type: cell-based, human; conditions: after 48 h, PATU-8988T and PATU-8902 cells
PANFR0172_T2 = assay: Patient-derived pancreatic organoid viability, PANFR0172_T2; assay type: cell-based, human; conditions: read-out: PANFR0172_T2 3D organoid culture IC50
In short: as §3

PANFR0172_T3 = assay: Patient-derived pancreatic organoid viability, PANFR0172_T3; assay type: cell-based, human; conditions: read-out: PANFR0172_T3 3D organoid culture IC50
In short: as §3

[5] = biological target: T1, DCLK1-Nluc in HCT116 cells (Homo sapiens, UniProt O15075); assay: DCLK1 NanoBRET target engagement assay in HCT116 cells; assay type: cell-based
T1 sequence (O15075 1-729 isoform O15075-2): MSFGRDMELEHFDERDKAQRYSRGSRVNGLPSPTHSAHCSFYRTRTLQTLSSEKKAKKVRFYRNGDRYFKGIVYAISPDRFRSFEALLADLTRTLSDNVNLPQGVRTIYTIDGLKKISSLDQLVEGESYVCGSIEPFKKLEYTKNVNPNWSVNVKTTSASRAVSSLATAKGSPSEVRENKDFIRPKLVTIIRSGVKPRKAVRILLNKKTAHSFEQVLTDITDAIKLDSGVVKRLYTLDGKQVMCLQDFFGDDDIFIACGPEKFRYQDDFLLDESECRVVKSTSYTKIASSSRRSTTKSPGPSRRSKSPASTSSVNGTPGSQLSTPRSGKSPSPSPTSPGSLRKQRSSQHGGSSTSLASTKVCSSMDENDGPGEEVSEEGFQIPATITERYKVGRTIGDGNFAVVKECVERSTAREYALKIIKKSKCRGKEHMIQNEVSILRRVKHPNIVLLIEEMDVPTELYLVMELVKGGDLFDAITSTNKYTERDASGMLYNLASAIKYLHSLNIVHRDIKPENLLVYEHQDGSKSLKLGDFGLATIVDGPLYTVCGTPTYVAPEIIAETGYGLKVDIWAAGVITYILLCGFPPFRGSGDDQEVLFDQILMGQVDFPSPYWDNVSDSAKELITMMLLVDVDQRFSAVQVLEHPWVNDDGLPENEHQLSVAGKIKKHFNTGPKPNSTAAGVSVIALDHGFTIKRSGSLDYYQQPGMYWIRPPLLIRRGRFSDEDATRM

DCLK2 = biological target: T2, DCLK2 (Homo sapiens, UniProt Q8N568); assay: DCLK2 KINOMEscan binding assay
T2 sequence (Q8N568 1-766): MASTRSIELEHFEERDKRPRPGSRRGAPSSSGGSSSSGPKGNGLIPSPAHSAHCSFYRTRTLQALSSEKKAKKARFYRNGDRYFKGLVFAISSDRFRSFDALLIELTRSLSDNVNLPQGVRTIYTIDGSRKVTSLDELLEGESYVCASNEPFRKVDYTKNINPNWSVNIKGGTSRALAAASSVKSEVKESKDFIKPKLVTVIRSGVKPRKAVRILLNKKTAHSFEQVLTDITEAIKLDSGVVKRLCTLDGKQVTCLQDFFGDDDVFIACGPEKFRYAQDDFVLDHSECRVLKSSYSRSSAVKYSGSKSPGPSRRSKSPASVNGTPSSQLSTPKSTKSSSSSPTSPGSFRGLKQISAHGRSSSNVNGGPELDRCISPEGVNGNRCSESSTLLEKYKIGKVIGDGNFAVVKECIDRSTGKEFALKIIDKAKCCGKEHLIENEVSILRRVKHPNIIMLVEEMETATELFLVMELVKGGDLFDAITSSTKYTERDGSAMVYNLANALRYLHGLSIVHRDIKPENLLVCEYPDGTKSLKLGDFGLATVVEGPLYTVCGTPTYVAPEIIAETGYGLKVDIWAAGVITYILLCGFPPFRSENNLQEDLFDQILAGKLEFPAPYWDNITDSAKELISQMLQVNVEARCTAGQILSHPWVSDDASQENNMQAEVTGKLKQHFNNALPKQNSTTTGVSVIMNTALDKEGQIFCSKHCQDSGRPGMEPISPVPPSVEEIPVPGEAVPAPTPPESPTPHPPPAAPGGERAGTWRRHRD
In short: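 KINOMEscan competition binding run by a contract lab. Test compound in 12-point dose response, top concentration 10 μM. Values are the mean of n = 2 biologically independent samples.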

DCLK1 = biological target: T3, DCLK1 (Homo sapiens, UniProt O15075); assay: 33P-ATP DCLK1 kinase assay; assay type: biochemical; conditions: DCLK1 kinase assay IC50, 33P-ATP; ATP 50 μM (Km)
T3 sequence (O15075 1-740): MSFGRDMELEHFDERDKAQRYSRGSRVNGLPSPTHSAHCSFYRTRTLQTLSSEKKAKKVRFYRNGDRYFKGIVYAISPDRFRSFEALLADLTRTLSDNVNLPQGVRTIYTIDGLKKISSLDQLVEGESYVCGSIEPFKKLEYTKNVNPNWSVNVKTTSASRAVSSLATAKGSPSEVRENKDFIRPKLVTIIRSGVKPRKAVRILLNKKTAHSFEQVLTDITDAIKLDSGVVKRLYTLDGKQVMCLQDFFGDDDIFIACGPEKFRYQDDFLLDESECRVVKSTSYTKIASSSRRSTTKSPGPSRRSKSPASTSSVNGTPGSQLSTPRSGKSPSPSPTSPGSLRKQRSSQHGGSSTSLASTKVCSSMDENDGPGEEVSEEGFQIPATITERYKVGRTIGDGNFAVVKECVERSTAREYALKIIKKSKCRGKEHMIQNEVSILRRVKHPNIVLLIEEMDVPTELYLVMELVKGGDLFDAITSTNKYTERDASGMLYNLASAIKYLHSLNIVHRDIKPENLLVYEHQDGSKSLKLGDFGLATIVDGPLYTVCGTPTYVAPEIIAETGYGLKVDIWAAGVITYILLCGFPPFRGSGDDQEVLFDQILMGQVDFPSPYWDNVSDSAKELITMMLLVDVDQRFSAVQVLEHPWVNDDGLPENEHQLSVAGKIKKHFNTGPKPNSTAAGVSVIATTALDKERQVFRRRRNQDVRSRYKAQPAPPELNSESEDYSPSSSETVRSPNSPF

LRRK2 = LRRK2 (Homo sapiens, UniProt Q5S007); assay: LRRK2 ADAPTA kinase assay; assay type: biochemical; conditions: LRRK2 kinase assay IC50, ADAPTA; Table 1
LRRK2, sequence (Q5S007 whole entry): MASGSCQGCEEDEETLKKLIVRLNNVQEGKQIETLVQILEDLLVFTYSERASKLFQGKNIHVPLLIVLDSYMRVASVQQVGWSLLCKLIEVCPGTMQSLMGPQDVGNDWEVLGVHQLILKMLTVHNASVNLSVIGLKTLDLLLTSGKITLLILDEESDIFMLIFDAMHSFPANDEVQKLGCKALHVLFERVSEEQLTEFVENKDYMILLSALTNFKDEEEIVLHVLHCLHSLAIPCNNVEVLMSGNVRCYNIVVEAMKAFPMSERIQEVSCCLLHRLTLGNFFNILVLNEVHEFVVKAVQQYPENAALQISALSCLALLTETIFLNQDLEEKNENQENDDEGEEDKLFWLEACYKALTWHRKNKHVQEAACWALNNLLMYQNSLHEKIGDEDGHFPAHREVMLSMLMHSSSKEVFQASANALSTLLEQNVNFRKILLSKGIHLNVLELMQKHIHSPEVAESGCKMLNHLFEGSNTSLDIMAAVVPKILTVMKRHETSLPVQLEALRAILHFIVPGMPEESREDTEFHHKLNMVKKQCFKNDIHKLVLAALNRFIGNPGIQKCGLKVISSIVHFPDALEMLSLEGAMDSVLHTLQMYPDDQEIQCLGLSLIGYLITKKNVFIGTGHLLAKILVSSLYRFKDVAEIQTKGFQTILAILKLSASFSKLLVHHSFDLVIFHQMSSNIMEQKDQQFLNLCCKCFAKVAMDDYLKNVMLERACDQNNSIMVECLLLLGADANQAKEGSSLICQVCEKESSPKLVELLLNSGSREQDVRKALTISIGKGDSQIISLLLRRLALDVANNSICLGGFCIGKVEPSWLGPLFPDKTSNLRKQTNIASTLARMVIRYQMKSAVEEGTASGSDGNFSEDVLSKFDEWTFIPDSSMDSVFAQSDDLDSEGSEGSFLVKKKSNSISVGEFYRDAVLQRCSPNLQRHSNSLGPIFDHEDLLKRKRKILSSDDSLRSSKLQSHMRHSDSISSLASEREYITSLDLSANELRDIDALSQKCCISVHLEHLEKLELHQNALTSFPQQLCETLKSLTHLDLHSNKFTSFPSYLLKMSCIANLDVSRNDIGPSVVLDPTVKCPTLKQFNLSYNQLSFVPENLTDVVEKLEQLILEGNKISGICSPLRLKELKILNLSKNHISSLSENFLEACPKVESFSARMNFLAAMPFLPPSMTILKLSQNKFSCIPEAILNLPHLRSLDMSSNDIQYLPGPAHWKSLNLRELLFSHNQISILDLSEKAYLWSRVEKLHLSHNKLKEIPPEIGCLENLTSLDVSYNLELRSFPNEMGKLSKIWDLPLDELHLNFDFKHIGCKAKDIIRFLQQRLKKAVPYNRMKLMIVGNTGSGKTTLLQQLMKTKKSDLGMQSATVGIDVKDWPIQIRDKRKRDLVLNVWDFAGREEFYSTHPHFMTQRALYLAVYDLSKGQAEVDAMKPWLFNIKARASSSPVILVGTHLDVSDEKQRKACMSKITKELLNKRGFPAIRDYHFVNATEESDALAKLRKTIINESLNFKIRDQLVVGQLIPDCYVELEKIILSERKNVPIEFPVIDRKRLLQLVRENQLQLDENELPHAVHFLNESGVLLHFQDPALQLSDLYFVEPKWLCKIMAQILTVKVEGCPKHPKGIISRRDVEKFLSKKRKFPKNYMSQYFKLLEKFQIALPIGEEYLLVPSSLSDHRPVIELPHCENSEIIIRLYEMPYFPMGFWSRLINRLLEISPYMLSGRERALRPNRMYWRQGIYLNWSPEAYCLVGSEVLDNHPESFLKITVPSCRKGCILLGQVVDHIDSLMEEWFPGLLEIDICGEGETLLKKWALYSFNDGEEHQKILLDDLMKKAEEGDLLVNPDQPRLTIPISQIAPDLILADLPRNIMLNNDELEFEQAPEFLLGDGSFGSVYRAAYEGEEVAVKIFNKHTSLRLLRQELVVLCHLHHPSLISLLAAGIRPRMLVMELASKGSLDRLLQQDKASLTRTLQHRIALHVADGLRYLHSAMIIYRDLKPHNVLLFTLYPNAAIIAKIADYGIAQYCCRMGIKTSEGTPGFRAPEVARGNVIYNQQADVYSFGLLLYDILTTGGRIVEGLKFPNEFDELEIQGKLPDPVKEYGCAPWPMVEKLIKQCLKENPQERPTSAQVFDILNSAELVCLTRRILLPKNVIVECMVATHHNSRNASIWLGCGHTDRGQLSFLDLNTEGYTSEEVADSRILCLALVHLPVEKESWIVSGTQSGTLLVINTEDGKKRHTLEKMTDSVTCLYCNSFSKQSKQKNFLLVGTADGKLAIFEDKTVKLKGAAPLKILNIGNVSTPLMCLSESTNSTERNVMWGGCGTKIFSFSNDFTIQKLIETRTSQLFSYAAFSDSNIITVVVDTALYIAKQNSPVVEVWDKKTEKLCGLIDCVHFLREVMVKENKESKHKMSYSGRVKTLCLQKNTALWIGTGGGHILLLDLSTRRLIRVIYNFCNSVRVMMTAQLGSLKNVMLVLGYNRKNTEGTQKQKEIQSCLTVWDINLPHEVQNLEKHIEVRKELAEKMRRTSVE

FKBP12^F36V-KRAS^G12V = assay: KRAS G12V degradation by immunoblot in FKBP12F36V-KRASG12V; assay type: cell-based, human; conditions: KRAS^−/− cells
[6] = viability, 7 d, P.R. = partial response

For `CC(=O)Nc1cccc(-n2c(=O)n(C3CC3)c(=O)c3c(Nc4ccc(I)cc4F)n(C)c(=O)c(C)c32)c1` [Trametinib], the pIC50 (PATU-8902 cells [1]; Homo sapiens, PaTu 8902, 120 h) was greater than 9.20, the pIC50 (PATU-8988T cells [2]; Homo sapiens, PaTu 8988t) was 9.00 and the pIC50 (PATU-8988T cells [3]; Homo sapiens, PaTu 8988t) was 7.22. For the same compound, the pIC50 (PANFR0172_T4; Homo sapiens, 168 h) was less than 4.70, the pIC50 (PATU-8902 cells [4]; Homo sapiens, PaTu 8902, 120 h) was 8.31 and the pIC50 (PANFR0029_T2; Homo sapiens, 168 h) was 6.73. The “effect on DCLK1 protein levels” value (DCLK1 protein levels) was “diminished DCLK1 protein levels”, the pIC50 (PANFR0172_T2; Homo sapiens, 168 h) was 6.10 and the pIC50 (PANFR0172_T3; Homo sapiens, 168 h) was 5.93.
With `Cc1sc2c(c1C)C(c1ccc(Cl)cc1)=N[C@@H](CC(=O)OC(C)(C)C)c1nnc(C)n1-2` [JQ1] the pIC50 (PATU-8902 cells [1]; cell viability, 120 h, P.R. = partial response) was less than 6.00, the pIC50 (PATU-8988T cells [2]; cell viability) was 6.95 and the pIC50 (PATU-8988T cells [3]; cell viability, P.R. = partial response) was 7.17. It also gave a pIC50 (PANFR0172_T4; [6]) of less than 6.00, a pIC50 (PATU-8902 cells [4]; cell viability, 120 h) of 5.74 and a pIC50 (PANFR0029_T2; viability, 7 d, DCLK1-negative organoids) of 6.44. The pIC50 (PANFR0172_T2; [6]) was less than 6.00 and the pIC50 (PANFR0172_T3; [6]) was less than 6.00.
`COc1cc(C(=O)N2CCC(N3CCN(C)CC3)CC2)ccc1Nc1ncc2c(n1)N(C)c1ccccc1C(=O)N2C` [LRRK2-IN-1] showed a pIC50 (PATU-8902 cells [1]; Homo sapiens, PaTu 8902, 120 h) of less than 6.00, a pIC50 (PATU-8988T cells [2]; Homo sapiens, PaTu 8988t) of 5.73 and a pIC50 (PATU-8988T cells [3]; Homo sapiens, PaTu 8988t) of 5.94. For the same compound, the pIC50 (PANFR0172_T4; Homo sapiens, 168 h) was less than 4.70, the pIC50 (PATU-8902 cells [4]; Homo sapiens, PaTu 8902, 120 h) was less than 4.70 and the pIC50 [5] was 6.40. The pIC50 (DCLK2) was 8.00, the pIC50 (DCLK1) was 7.26 and the pIC50 (PANFR0172_T2; Homo sapiens, 168 h) was 5.87. For the same compound, the pIC50 (PANFR0172_T3; Homo sapiens, 168 h) was 5.82 and the pIC50 (LRRK2) was 8.39.
For `CC[C@H](C(=O)N1CCCC[C@H]1C(=O)O[C@H](CCc1ccc(OC)c(OC)c1)c1ccccc1OCC(=O)NCCCCCCOc1cccc2c1C(=O)N(C1CCC(=O)NC1=O)C2=O)c1cc(OC)c(OC)c(OC)c1` (some centres unmarked) [dTAG-13], the “time to initiation of KRAS^G12V degradation” value (FKBP12^F36V-KRAS^G12V) was no more than 1 h.
